Test results: article PMC9287213 (Clinical Pharmacokinetics, 2022)
Like-named read-outs stand apart in the source and are kept apart here.

Tests used:
[1] = cited from earlier work
[2] = test system: renal or hepatic transporters; details: ref data on file, Eli Lilly and Company; cited from earlier work
[3] = assay type: in vivo, human
Method in brief: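 Open-label parallel single-dose study; participants grouped by baseline Child-Pugh A, B, C or normal hepatic function. One subcutaneous 5-mg injection. Plasma sampled pre-dose and 8, 12, 24, 48, 72, 96, 168, 336 h post-dose; analyte immunoprecipitated, quantified by high-resolution LC/MS, positive HESI, range 2.00–500.00 ng/mL. Noncompartmental parameters from actual sampling times; geometric mean (geometric CV%); tmax analysed nonparametrically.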

[4] = test system: cytochrome P450 enzymes, sulfation, or glucuronidation enzymes; details: background statement, no reference given; cited from earlier work
albumin = details: in humans; background statement, no reference given; cited from earlier work
[5] = in humans; background statement, no reference given; cited from earlier work
[6] = hepatic impairment studies; cited from earlier work

| Compound | decrease in liver fat content compared with insulin degludec ([1]; SURPASS-3 sub-study, 52 weeks) | non-alcoholic steatohepatitis-related biomarkers ([1]; post-hoc analysis of the phase II study, 26 weeks of treatment) | substrate for renal or hepatic transporters commonly involved in drug disposition [2] | CL/F ([3]; human, plasma, sc, 5 mg) [mL/min] | Tmax ([3]; human, plasma, sc, 5 mg) [h] | Vd/F ([3]; human, plasma, sc, 5 mg) [L] | half-life ([3]; human, plasma, sc, 5 mg) [h] | CL/F ([3]; human, plasma, sc, 5 mg, CL/F (apparent total body clearance), single 5-mg subcutaneous dose, normal hepatic function, n = 13, geometric mean (geometric CV%), noncompartmental) [mL/min] | VSS/F (apparent volume of distribution at steady state) ([3]; single 5-mg subcutaneous dose, normal hepatic function, n = 13, geometric mean (geometric CV%), noncompartmental) | T1/2 (half-life associated with the terminal rate constant) ([3]; single 5-mg subcutaneous dose, normal hepatic function, n = 13, geometric mean (range), noncompartmental) | metabolism via pathways involving cytochrome P450 enzymes, sulfation, or glucuronidation enzymes [4] | bound to albumin (albumin) [%] | half-life [5] | impact of the severity of hepatic disease status on pharmacokinetics [6] |
| --- | --- | --- | --- | --- | --- | --- | --- | --- | --- | --- | --- | --- | --- | --- |
| CC[C@H](C)[C@H](NC(=O)[C@H](CC(C)C)NC(=O)[C@H](Cc1c[nH]c2ccccc12)NC(=O)[C@H](CCC(N)=O)NC(=O)[C@@H](NC(=O)[C@H](Cc1ccccc1)NC(=O)[C@H](C)NC(=O)[C@H](CCCCNC(=O)COCCOCCNC(=O)COCCOCCNC(=O)CC[C@H](NC(=O)CCCCCCCCCCCCCCCCCCC(=O)O)C(=O)O)NC(=O)[C@H](CCC(N)=O)NC(=O)[C@H](C)NC(=O)[C@@H](NC(=O)[C@H](CCCCN)NC(=O)[C@H](CC(=O)O)NC(=O)[C@H](CC(C)C)NC(=O)C(C)(C)NC(=O)[C@@H](NC(=O)[C@H](CO)NC(=O)[C@H](Cc1ccc(O)cc1)NC(=O)[C@H](CC(=O)O)NC(=O)[C@H](CO)NC(=O)[C@@H](NC(=O)[C@H](Cc1ccccc1)NC(=O)[C@@H](NC(=O)CNC(=O)[C@H](CCC(=O)O)NC(=O)C(C)(C)NC(=O)[C@@H](N)Cc1ccc(O)cc1)[C@@H](C)O)[C@@H](C)O)[C@@H](C)CC)[C@@H](C)CC)C(C)C)C(=O)N[C@@H](C)C(=O)NCC(=O)NCC(=O)N1CCC[C@H]1C(=O)N[C@@H](CO)C(=O)N[C@@H](CO)C(=O)NCC(=O)N[C@@H](C)C(=O)N1CCC[C@H]1C(=O)N1CCC[C@H]1C(=O)N1CCC[C@H]1C(=O)N[C@@H](CO)C(N)=O [Tirzepatide] | significantly greater decrease | improvement | not a substrate | 0.822 | 24 | 10.6 | 131 | 0.988 | 10.7 (20) L | 124 (101–158) h | not metabolized | 99.06 | approximately 5 days |  |
| dulaglutide |  |  |  |  |  |  |  |  |  |  |  |  |  | does not impact |
| semaglutide |  |  |  |  |  |  |  |  |  |  |  |  |  | does not impact |
